Reference: ChEMBL document CHEMBL1130116, “Synthesis and antimetastatic activity of L-iduronic acid-type 1-N-iminosugars” (1997)

Columns and labels:
Mus musculus [1] = species on record: Mus musculus; assay: % inhibition of metastasis at 145 uM in mice; assay type: functional
In short: (§1)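 B16 BL6 cells (3×10^5) were precultured 24 h in DMEM/FBS (37 °C, 5% CO2), then exposed to compound for 72 or 24 h. Cells were detached with 0.05% trypsin/0.02% EDTA, and 1×10^5 cells in 0.1 mL cation-free DPBS were injected into the tail vein of female BDF1 mice (7 weeks, five per group).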

Mus musculus [2] = species on record: Mus musculus; assay: Number of tumor nodules at 145 uM of compound in mice(Range 5-97 ); assay type: functional; in short: as §1
Mus musculus [3] = species on record: Mus musculus; assay: Number of tumor nodules at 29 uM of compound in mice(Range 200-270 ); assay type: functional; in short: as §1
Mus musculus [4] = species on record: Mus musculus; assay: Number of tumor nodules at 87 uM of compound in mice(Range 122-237 ); assay type: functional; in short: as §1
Mus musculus [5] = species on record: Mus musculus; assay: % inhibition of metastasis at 29 uM in mice; assay type: functional; in short: as §1
Mus musculus [6] = species on record: Mus musculus; assay: % inhibition of metastasis at 87 uM in mice; assay type: functional; in short: as §1
Mus musculus [7] = species on record: Mus musculus; assay: Cell growth at 145 uM concentration in mice; assay type: functional
In short: (§2)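 B16 BL6 cells (3×10^5) were precultured 24 h in DMEM/FBS at 37 °C, 5% CO2, then incubated with or without compound for 72 or 24 h under the same conditions. After 0.05% trypsin/0.02% EDTA release, cells were suspended in 1 mL divalent cation-free DPBS and reported as cells per mL before tail-vein injection into BDF1 mice.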

Mus musculus [8] = species on record: Mus musculus; assay: Cell growth at 29 MicroM concentration in mice; assay type: functional; in short: as §2
Mus musculus [9] = species on record: Mus musculus; assay: Cell growth at 87 uM concentration in mice; assay type: functional; in short: as §2
Mus musculus [10] = species on record: Mus musculus; assay: % inhibition of metastasis at 103 uM in mice; assay type: functional; in short: as §1
Mus musculus [11] = species on record: Mus musculus; assay: % inhibition of metastasis at 172 uM in mice; assay type: functional; in short: as §1
Mus musculus [12] = species on record: Mus musculus; assay: Number of tumor nodules at 103 uM of compound in mice(Range 136-64 ); assay type: functional; in short: as §1
Mus musculus [13] = species on record: Mus musculus; assay: Number of tumor nodules at 172 uM of compound in mice(Range 136-84 ); assay type: functional; in short: as §1
Mus musculus [14] = species on record: Mus musculus; assay: Number of tumor nodules at 34 uM of compound in mice(Range 169-115 ); assay type: functional; in short: as §1
Mus musculus [15] = species on record: Mus musculus; assay: % inhibition of metastasis at 34 uM in mice; assay type: functional; in short: as §1
Mus musculus [16] = species on record: Mus musculus; assay: Cell growth at 103 uM concentration in mice; assay type: functional; in short: as §2
Mus musculus [17] = species on record: Mus musculus; assay: Cell growth at 172 uM concentration in mice; assay type: functional; in short: as §2
Mus musculus [18] = species on record: Mus musculus; assay: Cell growth at 34 MicroM concentration in mice; assay type: functional; in short: as §2
B16 [19] = assay: Number of cells invaded in cell invasion assay by incubating with 870 uM of compound for 3 hr; assay type: functional, Mus musculus
In short: (§3)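 B16 BL6 cells were cultured with compound for 72 or 24 h at 37 °C, then lifted with 0.08% sodium citrate (10 min, 37 °C), washed twice and resuspended at 1×10^6/mL in RPMI 1640 + 0.1% BSA. 100 μL went onto filters coated with 5 μg Matrigel then 10 μg laminin, with the same medium below. Incubation was 3 or 4 h at 37 °C, 5% CO2. Filters were wiped, methanol-fixed and hematoxylin-stained; invaded cells were counted in five 0.3 mm² fields (200×). Triplicates, mean ± SD; % inhibition is versus untreated cells.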

B16 [20] = assay: Compound was tested in vitro, for inhibitory effect on B16BL6 cell invasion, by incubating with 580 uM of compound for 3 hr; assay type: functional, Mus musculus; in short: as §3
B16 [21] = assay: Number of cells invaded in cell invasion assay by incubating with 580 uM of compound for 3 hr; assay type: functional, Mus musculus; in short: as §3
Mus musculus [22] = species on record: Mus musculus; assay: % inhibition of metastasis at 150 uM in mice; assay type: functional; in short: as §1
Mus musculus [23] = species on record: Mus musculus; assay: Number of tumor nodules at 150 uM of compound in mice(Range 9-1 ); assay type: functional; in short: as §1
Mus musculus [24] = species on record: Mus musculus; assay: Number of tumor nodules at 30 uM of compound in mice(Range 129-54 ); assay type: functional; in short: as §1
Mus musculus [25] = species on record: Mus musculus; assay: Number of tumor nodules at 90 uM of compound in mice(Range 20-7 ); assay type: functional; in short: as §1
Mus musculus [26] = species on record: Mus musculus; assay: % inhibition of metastasis at 30 uM in mice; assay type: functional; in short: as §1
Mus musculus [27] = species on record: Mus musculus; assay: % inhibition of metastasis at 90 uM in mice; assay type: functional; in short: as §1
Mus musculus [28] = species on record: Mus musculus; assay: Cell growth at 150 uM concentration in mice; assay type: functional; in short: as §2
Mus musculus [29] = species on record: Mus musculus; assay: Cell growth at 30 uM concentration in mice; assay type: functional; in short: as §2
Mus musculus [30] = species on record: Mus musculus; assay: Cell growth at 90 uM concentration in mice; assay type: functional; in short: as §2
B16 [31] = assay: Compound was tested in vitro, for inhibitory effect on B16BL6 cell invasion, by incubating with 870 uM of compound for 3 hr; assay type: functional, Mus musculus; in short: as §3
B16 [32] = assay: Compound was tested in vitro, for inhibitory effect on B16BL6 cell invasion, by incubating with 129 uM of compound for 4 hr; assay type: functional, Mus musculus; in short: as §3
B16 [33] = assay: Compound was tested in vitro, for inhibitory effect on B16BL6 cell invasion, by incubating with 258 uM of compound for 4 hr; assay type: functional, Mus musculus; in short: as §3
B16 [34] = assay: Compound was tested in vitro, for inhibitory effect on B16BL6 cell invasion, by incubating with 518 uM of compound for 4 hr; assay type: functional, Mus musculus; in short: as §3
B16 [35] = assay: Number of cells invaded in cell invasion assay by incubating with 129 uM of compound for 4 hr; assay type: functional, Mus musculus; in short: as §3
B16 [36] = assay: Number of cells invaded in cell invasion assay by incubating with 258 uM of compound for 4 hr; assay type: functional, Mus musculus; in short: as §3
B16 [37] = assay: Number of cells invaded in cell invasion assay by incubating with 518 uM of compound for 4 hr; assay type: functional, Mus musculus; in short: as §3
Mus musculus [38] = species on record: Mus musculus; assay: Number of tumor nodules at 78 uM of compound in mice(Range 89-120 ); assay type: functional; in short: as §1
Mus musculus [39] = species on record: Mus musculus; assay: % inhibition of metastasis at 129 uM in mice; assay type: functional; in short: as §1
Mus musculus [40] = species on record: Mus musculus; assay: Number of tumor nodules at 129 uM of compound in mice(Range 13-87 ); assay type: functional; in short: as §1
Mus musculus [41] = species on record: Mus musculus; assay: Number of tumor nodules at 26 uM of compound in mice(Range 148-276 ); assay type: functional; in short: as §1
Mus musculus [42] = species on record: Mus musculus; assay: % inhibition of metastasis at 26 uM in mice; assay type: functional; in short: as §1
Mus musculus [43] = species on record: Mus musculus; assay: % inhibition of metastasis at 78 uM in mice; assay type: functional; in short: as §1
Mus musculus [44] = species on record: Mus musculus; assay: Cell growth at 129 uM concentration in mice; assay type: functional; in short: as §2
Mus musculus [45] = species on record: Mus musculus; assay: Cell growth at 26 uM concentration of the compound; assay type: functional; in short: as §2
Mus musculus [46] = species on record: Mus musculus; assay: Cell growth at 78 uM concentration in mice; assay type: functional; in short: as §2
Mus musculus [47] = species on record: Mus musculus; assay: Number of tumor nodules at 103 uM of compound in mice(Range 160-114 ); assay type: functional; in short: as §1
Mus musculus [48] = species on record: Mus musculus; assay: Number of tumor nodules at 172 uM of compound in mice(Range 118-23); assay type: functional; in short: as §1
Mus musculus [49] = species on record: Mus musculus; assay: Number of tumor nodules at 34 uM of compound in mice(Range 165-133 ); assay type: functional; in short: as §1
Mus musculus [50] = species on record: Mus musculus; assay: Cell growth at 34 uM concentration in mice; assay type: functional; in short: as §2

SMILES: NC1C(C(=O)O)CNC(NC(=O)C(F)(F)F)C1O (stereo not given)
- Inhibition (Mus musculus [1]): 75.5%
- No. of lung metastasis (Mus musculus [2]): 62.4
- No. of lung metastasis (Mus musculus [3]): 245.4
- No. of lung metastasis (Mus musculus [4]): 157.8
- Inhibition (Mus musculus [5]): 3.8%
- Inhibition (Mus musculus [6]): 38.1%
- No. of cells (Mus musculus [7]): 1.4e+06 mL
- No. of cells (Mus musculus [8]): 1.6e+06 mL
- No. of cells (Mus musculus [9]): 1.6e+06 mL

SMILES: CC(=O)N[C@H]1NC[C@@H](C(=O)O)[C@H](N)[C@@H]1O
- Inhibition (Mus musculus [10]): 26.6%
- Inhibition (Mus musculus [11]): 30.9%
- No. of lung metastasis (Mus musculus [12]): 108.8
- No. of lung metastasis (Mus musculus [13]): 101.6
- No. of lung metastasis (Mus musculus [14]): 145.2
- Inhibition (Mus musculus [15]): 1.4%
- No. of cells (Mus musculus [16]): 2.1e+07 mL
- No. of cells (Mus musculus [17]): 1.6e+07 mL
- No. of cells (Mus musculus [18]): 1.6e+07 mL

SMILES: CC(=O)NC1NCC(C(=O)O)C(N=C(N)N)C1O (stereo not given)
- No. of invaded cells (B16 [19]): 17.7
- Inhibition (B16 [20]): 44.8%
- No. of invaded cells (B16 [21]): 23.7
- Inhibition (Mus musculus [22]): 97%
- No. of lung metastasis (Mus musculus [23]): 4.4
- No. of lung metastasis (Mus musculus [24]): 88.2
- No. of lung metastasis (Mus musculus [25]): 13.2
- Inhibition (Mus musculus [26]): 40.1%
- Inhibition (Mus musculus [27]): 91%
- No. of cells (Mus musculus [28]): 1.9e+07 mL
- No. of cells (Mus musculus [29]): 1.9e+07 mL
- No. of cells (Mus musculus [30]): 1.7e+07 mL
- Inhibition (B16 [31]): 58.9%

SMILES: N=C(N)NC1C(C(=O)O)CNC(NC(=O)C(F)(F)F)C1O (stereo not given)
- Inhibition (B16 [32]): 61.1%
- Inhibition (B16 [33]): 44.4%
- Inhibition (B16 [34]): 63.9%
- No. of invaded cells (B16 [35]): 0.9
- No. of invaded cells (B16 [36]): 1.3
- No. of invaded cells (B16 [37]): 0.9
- No. of lung metastasis (Mus musculus [38]): 105.6
- Inhibition (Mus musculus [39]): 81%
- No. of lung metastasis (Mus musculus [40]): 48.4
- No. of lung metastasis (Mus musculus [41]): 219
- Inhibition (Mus musculus [42]): 14.1%
- Inhibition (Mus musculus [43]): 58.8%
- No. of cells (Mus musculus [44]): 1.5e+06 mL
- No. of cells (Mus musculus [45]): 1.9e+06 mL
- No. of cells (Mus musculus [46]): 1.3e+06 mL

SMILES: CC(=O)N[C@H]1NC[C@@H](C(=O)O)[C@H](N)[C@H]1O
- Inhibition (Mus musculus [10]): 12.1%
- Inhibition (Mus musculus [11]): 44.3%
- No. of lung metastasis (Mus musculus [47]): 129.4
- No. of lung metastasis (Mus musculus [48]): 82
- No. of lung metastasis (Mus musculus [49]): 147.2
- Inhibition (Mus musculus [15]): 0%
- No. of cells (Mus musculus [16]): 1.4e+07 mL
- No. of cells (Mus musculus [17]): 1.8e+07 mL
- No. of cells (Mus musculus [50]): 1.4e+07 mL
